TMEM16A act: mouse TMEM16A channel activation, primary screen; Q8BHY3; B-score at 10 µM; actives 0.3% (n = 340,000); HEK293 TMEM16A/YFP-H148Q/I152L, iodide quench fluorescence; stronger effect = lower value;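 active = fluorescence-ratio B-score plate-corrected deviation score at least 3 library SD below zero, with starting fluorescence score within 5 deviations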;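 also: channel opened by trigger with iodide after compound preincubation; score built on the fluorescence ratio of max minus min over baseline; more negative score means more quench and so TMEM16A activation or potentiation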
Target sequence (Q8BHY3 whole entry, looked up): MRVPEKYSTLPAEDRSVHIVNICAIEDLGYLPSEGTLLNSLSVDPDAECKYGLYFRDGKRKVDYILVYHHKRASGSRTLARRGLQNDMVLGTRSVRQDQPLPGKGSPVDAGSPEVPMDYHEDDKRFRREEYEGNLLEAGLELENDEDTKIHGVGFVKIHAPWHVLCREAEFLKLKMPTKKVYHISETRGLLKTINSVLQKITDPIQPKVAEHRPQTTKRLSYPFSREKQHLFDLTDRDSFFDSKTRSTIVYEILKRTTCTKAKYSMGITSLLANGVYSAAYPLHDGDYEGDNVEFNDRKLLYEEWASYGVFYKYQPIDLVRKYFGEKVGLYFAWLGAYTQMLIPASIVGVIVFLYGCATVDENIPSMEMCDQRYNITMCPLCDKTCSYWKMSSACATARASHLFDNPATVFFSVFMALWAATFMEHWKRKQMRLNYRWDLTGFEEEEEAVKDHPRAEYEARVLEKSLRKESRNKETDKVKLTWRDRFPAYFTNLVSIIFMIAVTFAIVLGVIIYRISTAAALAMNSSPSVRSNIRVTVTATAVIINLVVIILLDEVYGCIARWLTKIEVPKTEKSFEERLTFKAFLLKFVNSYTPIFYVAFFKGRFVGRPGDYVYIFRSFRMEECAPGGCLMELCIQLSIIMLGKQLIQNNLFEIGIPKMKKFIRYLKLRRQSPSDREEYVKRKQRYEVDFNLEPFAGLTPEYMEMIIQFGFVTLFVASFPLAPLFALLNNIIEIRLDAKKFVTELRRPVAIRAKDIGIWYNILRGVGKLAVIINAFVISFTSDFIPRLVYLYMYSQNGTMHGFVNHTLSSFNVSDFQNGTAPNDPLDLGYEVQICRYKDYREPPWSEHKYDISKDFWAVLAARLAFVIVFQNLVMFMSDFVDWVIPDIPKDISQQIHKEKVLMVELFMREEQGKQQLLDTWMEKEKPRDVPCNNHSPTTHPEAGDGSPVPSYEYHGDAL
Lipid droplet: hepatic lipid droplet formation modulation | AML12 mouse hepatocytes, oleate lipid droplets, BODIPY imaging | inhibition, % at 6.5 µM | actives 0.4% (n = 240,000);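 active = lipid droplet intensity inhibited by at least 50%, with more than 500 cells counted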
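Assay system: AML12 mouse liver cells | Compound: 6.5 µM single-point dosing | Schedule: Overnight exposure | Technique: Fluorescence imaging, 20x objective, two fields per well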
CHOP UPR activ: apoptotic UPR (CHOP) activation. CHO-CHOP luciferase reporter, luminescence; percent of tunicamycin response over DMSO baseline. activation, % at 10 µM. actives 0.34% (n = 330,000). AID 449763;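 active = at 10 µM dose, activation of 40% or more, normalized to positive control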
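Test system: CHO CHOP reporter cells. Input: 500 CHO-CHOP cells per well. Medium: F12 with 10% FBS. Technique: luciferase luminescence. Measure: percent activation relative to tunicamycin control. Dosing: 10 µM compound, 0.5% DMSO. Timing: 16-18 h cell attachment, then 6 h compound exposure, 37 °C.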
UPR XBP1 act: adaptive UPR (XBP1) activation; actives 0.33% (n = 330,000); activation, % at 20 µM; AID 463104; CHO-XBP1 luciferase reporter, IRE1-XBP1 UPR activation, luminescence; percent of tunicamycin response, DMSO as zero;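 active = versus positive control, 20 µM dose yields 30% or more activation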
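Signal: luciferase luminescence; Assay system: CHO-XBP1 luciferase reporter cells; Amount: one thousand reporter cells per well; Dosing: 20 µM single concentration, DMSO 1%; Benchmarks: high control tunicamycin 10 µg/mL final, low control DMSO vehicle only; Schedule: 6 h compound exposure at 37 °C, 5% CO2; Evaluation: percent activation relative to tunicamycin reference.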
CHOP inh: inhibitors of CHOP induction in ER stress response; CHO-K1 CHOP-promoter luciferase, tunicamycin-induced, 15-18 h; inhibition, % at 10 µM; actives 3.8% (n = 220,000);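 active = compounds that reduced the stress-induced luciferase reporter signal by more than about 70% of percent inhibition, limit read from the data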
TMEM16A inh: inhibitors of mouse TMEM16A calcium-activated chloride channel; actives 1.2% (n = 310,000); normalized B-score (activity score, 25-100; higher = stronger inhibition) at 10 µM; HEK293 TMEM16A/YFP iodide influx fluorescence, ionomycin;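 active = ratio plate-corrected score three or more library SD toward inhibition, starting fluorescence score within five deviations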;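 also: score derived from kinetic fluorescence span divided by baseline fluorescence per well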
Hits are given with their value; 0 = inactive; - = no result given. Compounds with a hit are over-represented: about 4.2% of the library has one in this group of screens.

SMILES	TMEM16A act	Lipid droplet	CHOP UPR activ	UPR XBP1 act	CHOP inh	TMEM16A inh
C=CCc1cc(/C=N/NC(=O)CSc2nnc(CCCc3ccc(OC)cc3)o2)cc(OC)c1O	0	0	0	0	78	0
O=C(COC(=O)/C=C/c1cccc(Cl)c1)NCCC1=CCCCC1	0	0	0	0	0	0
COc1ccc(S(=O)(=O)Nc2ccc3c(c2)C(=O)N([C@H](C)CO)C[C@H](C)[C@@H](CN(C)C(=O)Nc2ccc(C(F)(F)F)cc2)O3)cc1	0	-	0	0	-	-
COCCOc1ccc(C(F)(F)F)cc1Nc1nc2ccccc2o1	0	0	0	0	88	0
CCN1CCN(C(=O)C(C)Oc2ccc(S(=O)(=O)N3CCCC3)cc2C(N)=O)CC1 (centres undefined)	0	-	0	0	-	-
Cn1c(SCC(=O)Nc2ccc3c(c2)oc2ccccc23)nnc1-c1ccccc1	0	0	0	0	87.5	0
COc1ccccc1C1CC(c2cccc(NS(C)(=O)=O)c2)=NN1S(=O)(=O)c1ccccc1 (centres undefined)	-5	0	0	0	-	0
C=CCN(CC=C)CCOc1cccc2ccccc12	0	0	0	0	76	0
NC(=S)N=Nc1c(O)n(CCCl)c2ccc(Br)cc12	0	0	0	0	0	0
CCN(CC(=O)Nc1cc(OC)ccc1OC)Cc1nc2ccccc2c(=O)[nH]1	0	0	0	0	0	0
COc1cccc(/C=C/C(=O)NNC(=O)c2ccccc2)c1OC	0	-	0	0	-	-
O=C(NCC1CCCO1)c1ccc(Cl)c(S(=O)(=O)N2CCOCC2)c1 (centres undefined)	0	0	0	0	-	0
COc1cc(SC)ccc1C(=O)NCCOc1c(C)cc(C)cc1C	0	-	0	0	91	0
COc1cc(/C=C2/SC(=S)N(CC(=O)O)C2=O)ccc1OC(=O)c1ccco1	-5.3	0	0	0	-	0
O=C(CN(c1ccc(Cl)cc1)S(=O)(=O)c1ccccc1)N1CCN(c2ccccc2)CC1	0	0	0	0	73	0
CN(C)CCCNC(=O)C1(O)c2cc(Br)ccc2NC(=O)N1c1ccc(Cl)cc1 (centres undefined)	0	-	0	0	-	0
Cc1ccc(Nc2nc(Nc3ccc(C)cc3)nc(SC3=NCCS3)n2)cc1	0	0	0	0	90	0
COC(=O)C1=C(O)/C(=C\c2ccc(CNC(=O)C(=O)Nc3ccc(C)c(C)c3)o2)N=C1C	0	-	0	0	73	0
O=C(c1ccc2c(c1)OCO2)N1CCN(c2ccc(C(F)(F)F)cn2)CC1	0	0	0	0	0	0
CN(c1ccccc1)c1nc(N)c([N+](=O)[O-])c(N2CCOCC2)n1	0	0	0	0	0	0
COc1c(F)c(F)c(C(=O)Nc2ccc(NC(=O)c3ccco3)cc2)c(F)c1F	0	0	0	0	80	0
COc1ccc(NC(=O)c2ccco2)cc1N	0	-	0	0	70	0
Cc1ccc(N2C(=S)N=C(Nc3ccccc3C)C23CCOC(C)(C)C3)cc1 (centres undefined)	0	-	0	0	84	0
CN1CCN(c2ccccc2NC(=O)c2ccc(-c3cccc(Cl)c3)o2)CC1	0	0	0	0	-	0
CC1(NC(=O)Cc2c(F)cccc2Cl)CCS(=O)(=O)C1 (centres undefined)	0	-	0	0	-	-
SMILES	TMEM16A act	Lipid droplet	CHOP UPR activ	UPR XBP1 act	CHOP inh	TMEM16A inh
O=C(c1cc2n(n1)C(C(F)(F)F)CC(c1ccco1)N2)N1CCc2ccccc2C1 (centres undefined)	0	0	0	0	82.6	0
Cc1ccc2oc(-c3cc(NC(=O)c4ncn[nH]4)ccc3O)nc2c1	0	0	0	0	0	0
CCc1nnc(NC(=O)c2sc3nc4c(cc3c2N)CCCCC4)s1	0	0	0	0	0	0
O=C(Nc1ccc(Cl)c(Cl)c1)Nc1nccs1	0	0	0	0	79.1	0
Nc1c(C(=O)NCc2ccccc2)c2nc3ccccc3nc2n1-c1ccc2c(c1)OCO2	0	0	0	0	79	0
O=c1c2ccccc2nc(COc2ccccc2)n1/N=C/c1cc([N+](=O)[O-])ccc1O	0	0	0	0	0	100
O=C(CSc1nc2nc(-c3cccs3)cc(C(F)(F)F)c2c(=O)[nH]1)Nc1c(F)c(F)c(F)c(F)c1F	0	0	0	0	0	100
NC(=O)c1nc(C(=O)N2CCN(c3ccccc3)CC2)c2ccccc2n1	0	-	0	0	-	-

Bioassay records deposited in PubChem BioAssay by several laboratories.
